ChEMBL document CHEMBL4627381, “Licochalcone A Selectively Resensitizes ABCG2-Overexpressing Multidrug-Resistant Cancer Cells to Chemotherapeutic Drugs” (J Nat Prod, 2020)

Experiments:
[1] = molecular target: T1, Broad substrate specificity ATP-binding cassette transporter ABCG2 (Homo sapiens, UniProt Q9UNQ0); experiment: Reversal of human ABCG2-mediated multidrug resistance in HEK293/R482 cells assessed as fold change in mitoxantrone IC50 at 3 uM after 72 hrs by CCK8 assay relative to mitoxantrone IC50; assay type: cell-based
T1 sequence (Q9UNQ0 whole entry): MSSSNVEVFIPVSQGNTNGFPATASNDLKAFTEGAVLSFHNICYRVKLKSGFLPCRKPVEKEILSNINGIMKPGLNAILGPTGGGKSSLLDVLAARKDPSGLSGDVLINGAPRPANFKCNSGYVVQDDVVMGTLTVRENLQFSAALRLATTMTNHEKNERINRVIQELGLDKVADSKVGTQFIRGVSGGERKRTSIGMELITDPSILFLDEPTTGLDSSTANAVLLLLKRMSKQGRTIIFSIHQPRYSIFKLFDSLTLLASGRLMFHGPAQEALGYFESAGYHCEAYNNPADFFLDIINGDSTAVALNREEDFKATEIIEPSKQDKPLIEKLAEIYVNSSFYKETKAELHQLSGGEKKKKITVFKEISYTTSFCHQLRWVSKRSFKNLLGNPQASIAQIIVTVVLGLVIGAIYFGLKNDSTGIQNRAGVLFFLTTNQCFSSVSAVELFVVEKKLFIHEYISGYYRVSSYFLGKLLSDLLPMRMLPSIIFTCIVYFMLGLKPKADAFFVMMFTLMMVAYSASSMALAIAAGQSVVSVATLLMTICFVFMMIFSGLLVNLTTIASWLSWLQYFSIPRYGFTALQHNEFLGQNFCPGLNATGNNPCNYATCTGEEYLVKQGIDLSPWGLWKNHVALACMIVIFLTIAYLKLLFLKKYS
How it was run: (§1)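 Cells were seeded at 5000/well for 24 h, then given colchicine, etoposide, mitoxantrone or topotecan ± non-toxic modulator (0.5–3.0 μM) for 72 h, with DMSO up to 0.5%. IC50 came from fitted curves (mean ± SD, three experiments). Fold-reversal = IC50 without modulator ÷ IC50 with modulator.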

S1 [2] = experiment: Induction of apoptosis in human S1 cells assessed as late apoptotic cells at 10 uM incubated for 48 hrs by annexin V/propidium iodide staining based flow cytometry (reference value: 3.6%); assay type: functional
How it was run: (§2)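 S1 cells were exposed for 48 h to DMSO, 10 μM compound, 5 μM topotecan, or 5 μM topotecan plus 10 μM compound. They were then stained with 1.25 μg/mL annexin V–FITC and 0.1 mg/mL PI for 15 min at room temperature. 10000 cells per sample were analysed by flow cytometry; three independent experiments.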

S1 [3] = experiment: Induction of apoptosis in human S1 cells assessed as early apoptotic cells at 10 uM incubated for 48 hrs by annexin V/propidium iodide staining based flow cytometry (reference value: 2%); assay type: functional; how it was run: as §2
LS180 = experiment: Upregulation of ABCG2 mRNA expression in human LS180 cells at 1 uM by […] relative to control; assay type: functional
[4] = molecular target: T1, Broad substrate specificity ATP-binding cassette transporter ABCG2; experiment: Modulation of ABCG2 (unknown origin) expressed in S1-M1-80 cells assessed as increase in intracellular pheophorbide A accumulation at 20 uM incubated for 1 hr by FACScan flow cytometry; assay type: cell-based; conditions: s1-m1-80, 1 h
How it was run: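 Cells held drug-free 7 days. 3 × 10^5 cells were suspended in IMDM with 5% FCS and loaded with pheophorbide A (ex 395/em 670 nm) for 1 h, with or without LCA (20 μM for single-concentration accumulation) or Ko143 3 μM as reference. Read immediately by flow cytometry. Efflux inhibition was run over a concentration range; mean ± SD of three experiments.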

GES1 = experiment: Cytotoxicity against human GES-1 cells; assay type: cell-based
NCI-H460 [5] = experiment: Effect on topotecan-induced cytotoxicity against human H460 cells assessed as fold change in topotecan IC50 at 3 uM after 72 hrs by MTT assay relative to topotecan IC50; assay type: functional
How it was run: (§3)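 Parental S1 colon and H460 lung cancer cells were exposed for 72 h to a mitoxantrone or topotecan concentration series, with or without modulator at 0.5–3.0 μM, and read by MTT. Fold-reversal is IC50 without modulator divided by IC50 with modulator, taken from dose-response curves of three independent experiments.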

[6] = molecular target: T1, Broad substrate specificity ATP-binding cassette transporter ABCG2; experiment: Reversal of ABCG2 (unknown origin)-mediated multidrug resistance in human H460-MX20 cells assessed as fold change in mitoxantrone IC50 at 3 uM after 72 hrs by MTT assay relative to mitoxantrone IC50; assay type: cell-based
How it was run: (§4)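 Cells held drug-free 7 days, seeded at 5000 per well for 24 h, then exposed 72 h to mitoxantrone or topotecan dilutions with DMSO (≤0.5%), LCA 0.5–3.0 μM, or Ko143 1.0 μM. Viability was read by MTT. IC50 came from fitted dose-response curves of three independent experiments. Fold-reversal = IC50 without modulator divided by IC50 with modulator.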

[7] = molecular target: T1, Broad substrate specificity ATP-binding cassette transporter ABCG2; experiment: Reversal of ABCG2 (unknown origin)-mediated multidrug resistance in human H460-MX20 cells assessed as fold change in mitoxantrone IC50 at 1 uM after 72 hrs by MTT assay relative to mitoxantrone IC50; assay type: cell-based; how it was run: as §4
NCI-H460 [8] = experiment: Effect on mitoxantrone-induced cytotoxicity against human H460 cells assessed as change in mitoxantrone IC50 at 3 uM after 72 hrs by MTT assay relative to mitoxantrone IC50; assay type: functional; how it was run: as §3
[9] = molecular target: T1, Broad substrate specificity ATP-binding cassette transporter ABCG2; experiment: Reversal of ABCG2 (unknown origin)-mediated multidrug resistance in human S1-M1-80 cells assessed as fold-change in mitoxantrone IC50 at 2 uM after 72 hrs by MTT assay relative to mitoxantrone IC50; assay type: cell-based; conditions: s1-m1-80, 72 h
How it was run: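 MTT readout in S1-M1-80 colon cancer cells (mitoxantrone-selected, held in 80 μM mitoxantrone, then drug-free 7 days before assay). Cells were seeded at 5000/well for 24 h, then given increasing mitoxantrone or topotecan with DMSO or non-toxic modulator for 72 h at 37 °C. IC50 came from fitted dose-response curves (at least three independent experiments). Fold-reversal = IC50 without modulator ÷ IC50 with modulator.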

[10] = molecular target: T1, Broad substrate specificity ATP-binding cassette transporter ABCG2; experiment: Reversal of human ABCG2-mediated multidrug resistance in HEK293/R482 cells assessed as fold-change in topotecan IC50 at 0.5 uM after 72 hrs by CCK8 relative to topotecan IC50; assay type: cell-based; how it was run: as §1
[11] = molecular target: Multidrug resistance-associated protein 1 (Homo sapiens, UniProt P33527); experiment: Reversal of human ABCC1-mediated multidrug resistance in HEK293/MRP1 cells assessed as fold-change in etoposide IC50 at 1 uM after 72 hrs by CCK8 relative to etoposide IC50; assay type: cell-based; how it was run: as §1
Chain of Multidrug resistance-associated protein 1 (P33527 whole entry): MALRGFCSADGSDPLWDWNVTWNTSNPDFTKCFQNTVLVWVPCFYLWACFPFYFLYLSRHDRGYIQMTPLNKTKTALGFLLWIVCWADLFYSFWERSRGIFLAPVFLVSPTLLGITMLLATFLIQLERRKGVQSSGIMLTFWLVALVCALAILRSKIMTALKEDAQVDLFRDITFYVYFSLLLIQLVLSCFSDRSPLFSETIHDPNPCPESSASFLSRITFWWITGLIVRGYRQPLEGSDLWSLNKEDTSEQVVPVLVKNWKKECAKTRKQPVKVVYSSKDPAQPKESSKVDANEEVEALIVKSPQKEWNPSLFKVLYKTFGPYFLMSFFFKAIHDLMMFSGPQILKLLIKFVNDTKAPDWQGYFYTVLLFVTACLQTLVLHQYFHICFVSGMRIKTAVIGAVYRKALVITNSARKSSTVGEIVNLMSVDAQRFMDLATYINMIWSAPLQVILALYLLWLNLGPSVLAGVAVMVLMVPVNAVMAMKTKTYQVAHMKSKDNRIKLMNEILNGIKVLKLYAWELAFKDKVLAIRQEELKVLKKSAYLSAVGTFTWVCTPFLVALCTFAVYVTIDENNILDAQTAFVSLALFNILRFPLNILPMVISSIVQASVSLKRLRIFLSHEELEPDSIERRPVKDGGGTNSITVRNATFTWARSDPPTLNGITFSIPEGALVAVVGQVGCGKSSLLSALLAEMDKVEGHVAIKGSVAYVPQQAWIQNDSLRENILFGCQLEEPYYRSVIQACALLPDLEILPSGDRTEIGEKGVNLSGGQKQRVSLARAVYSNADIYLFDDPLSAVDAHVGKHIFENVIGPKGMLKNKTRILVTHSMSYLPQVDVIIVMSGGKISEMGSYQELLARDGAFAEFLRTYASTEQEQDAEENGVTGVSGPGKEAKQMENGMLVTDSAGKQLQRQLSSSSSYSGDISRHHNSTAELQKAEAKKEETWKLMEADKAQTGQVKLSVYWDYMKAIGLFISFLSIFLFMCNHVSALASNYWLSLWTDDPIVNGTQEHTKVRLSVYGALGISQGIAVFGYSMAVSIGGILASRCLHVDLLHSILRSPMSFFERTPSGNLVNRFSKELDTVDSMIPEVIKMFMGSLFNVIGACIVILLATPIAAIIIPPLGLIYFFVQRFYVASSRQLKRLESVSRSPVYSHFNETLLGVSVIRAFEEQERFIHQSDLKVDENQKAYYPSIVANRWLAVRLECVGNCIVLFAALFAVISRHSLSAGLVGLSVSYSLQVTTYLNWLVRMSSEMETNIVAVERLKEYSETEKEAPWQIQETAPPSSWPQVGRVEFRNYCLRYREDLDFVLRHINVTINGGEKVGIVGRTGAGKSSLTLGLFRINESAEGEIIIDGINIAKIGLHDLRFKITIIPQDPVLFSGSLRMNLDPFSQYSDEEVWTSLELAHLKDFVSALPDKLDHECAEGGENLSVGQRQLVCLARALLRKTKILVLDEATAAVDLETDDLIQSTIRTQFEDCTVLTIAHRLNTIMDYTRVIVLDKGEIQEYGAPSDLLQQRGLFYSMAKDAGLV

[12] = molecular target: ATP-dependent translocase ABCB1 (Homo sapiens, UniProt P08183); experiment: Reversal of human ABCB1-mediated multidrug resistance in HEK293/MDR19 cells assessed as fold change in colchicine IC50 at 1 uM after 72 hrs by CCK8 relative to colchicine IC50; assay type: cell-based; how it was run: as §1
Chain of ATP-dependent translocase ABCB1 (P08183 whole entry): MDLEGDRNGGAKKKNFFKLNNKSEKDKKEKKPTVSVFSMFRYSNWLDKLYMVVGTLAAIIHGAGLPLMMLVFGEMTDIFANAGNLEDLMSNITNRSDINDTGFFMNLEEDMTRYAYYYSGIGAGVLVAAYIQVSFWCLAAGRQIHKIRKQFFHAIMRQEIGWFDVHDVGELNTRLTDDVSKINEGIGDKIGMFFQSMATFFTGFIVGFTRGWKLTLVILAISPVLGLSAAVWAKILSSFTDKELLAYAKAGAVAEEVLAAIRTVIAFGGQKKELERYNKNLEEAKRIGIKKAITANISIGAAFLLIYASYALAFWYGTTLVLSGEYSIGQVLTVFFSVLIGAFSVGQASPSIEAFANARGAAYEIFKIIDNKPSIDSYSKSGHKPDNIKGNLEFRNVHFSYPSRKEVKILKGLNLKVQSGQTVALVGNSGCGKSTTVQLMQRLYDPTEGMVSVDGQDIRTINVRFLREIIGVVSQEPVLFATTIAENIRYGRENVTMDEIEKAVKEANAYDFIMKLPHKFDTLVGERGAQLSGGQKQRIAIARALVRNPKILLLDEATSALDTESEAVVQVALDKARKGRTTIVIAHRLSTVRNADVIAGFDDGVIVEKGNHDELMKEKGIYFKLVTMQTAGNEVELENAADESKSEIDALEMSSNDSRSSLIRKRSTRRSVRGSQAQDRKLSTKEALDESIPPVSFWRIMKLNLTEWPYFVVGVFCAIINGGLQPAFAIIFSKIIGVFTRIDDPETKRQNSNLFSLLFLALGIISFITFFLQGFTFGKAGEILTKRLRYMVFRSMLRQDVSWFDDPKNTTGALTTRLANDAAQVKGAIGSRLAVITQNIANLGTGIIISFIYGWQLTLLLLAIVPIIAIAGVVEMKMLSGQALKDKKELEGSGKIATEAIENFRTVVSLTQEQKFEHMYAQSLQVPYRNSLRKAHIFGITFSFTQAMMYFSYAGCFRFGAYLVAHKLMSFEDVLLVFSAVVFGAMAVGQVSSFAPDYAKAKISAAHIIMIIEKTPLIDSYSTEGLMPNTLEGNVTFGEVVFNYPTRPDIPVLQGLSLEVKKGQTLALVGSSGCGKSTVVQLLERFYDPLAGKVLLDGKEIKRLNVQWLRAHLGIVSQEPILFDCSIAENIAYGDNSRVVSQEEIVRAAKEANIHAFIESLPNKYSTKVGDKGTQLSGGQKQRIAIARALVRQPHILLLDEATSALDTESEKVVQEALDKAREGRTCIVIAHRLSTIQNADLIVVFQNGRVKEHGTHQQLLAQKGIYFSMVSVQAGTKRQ

With `C=CC(C)(C)c1cc(/C=C/C(=O)c2ccc(O)cc2)c(OC)cc1O` [LICOAGROCHACONE A] as the compound, how does the “fold change (FC)” value [1] read?
Its value is 8.1.

What about the Activity (S1 [2]) of the same compound?
The Activity was 2.7%.

And the Activity (S1 [3])?
Its Activity is 1.7%.

What about the “fold change (FC)” value (LS180) of the same compound?
The value was 2 - 6.

What about the Activity [4] of the same compound?
Its Activity is “Active”.

And the IC50 (GES1)?
Its IC50 is greater than 180 µM.

And the “fold change (FC)” value (NCI-H460 [5])?
Its value is 1.7.

And the “fold change (FC)” value [6]?
The value was 16.6.

What about the “fold change (FC)” value [7] of the same compound?
The value was 13.4.

And the “fold change (FC)” value (NCI-H460 [8])?
The value was 1.1.

And the “fold change (FC)” value [9]?
Its value is 28.

And the “fold change (FC)” value [10]?
The value was 2.2.

What about the “fold change (FC)” value [11] of the same compound?
Its value is 1.3.

And the “fold change (FC)” value [12]?
Its value is 0.8.
